From PubChem
Compounds with a hit are over-represented: about 2.3% of the library has one in this group of screens.
STEP block = STEP (human) phosphatase inhibition; P54829; recombinant STEP, OMFP fluorogenic substrate, fluorescence; inhibition, % at 20 µM; 0.25% of 360,000 active; AID 588621;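 active = inhibition at 20 µM, scaled per plate between control wells, above about 37%, limit read from the data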
Target sequence (P54829 whole entry, looked up): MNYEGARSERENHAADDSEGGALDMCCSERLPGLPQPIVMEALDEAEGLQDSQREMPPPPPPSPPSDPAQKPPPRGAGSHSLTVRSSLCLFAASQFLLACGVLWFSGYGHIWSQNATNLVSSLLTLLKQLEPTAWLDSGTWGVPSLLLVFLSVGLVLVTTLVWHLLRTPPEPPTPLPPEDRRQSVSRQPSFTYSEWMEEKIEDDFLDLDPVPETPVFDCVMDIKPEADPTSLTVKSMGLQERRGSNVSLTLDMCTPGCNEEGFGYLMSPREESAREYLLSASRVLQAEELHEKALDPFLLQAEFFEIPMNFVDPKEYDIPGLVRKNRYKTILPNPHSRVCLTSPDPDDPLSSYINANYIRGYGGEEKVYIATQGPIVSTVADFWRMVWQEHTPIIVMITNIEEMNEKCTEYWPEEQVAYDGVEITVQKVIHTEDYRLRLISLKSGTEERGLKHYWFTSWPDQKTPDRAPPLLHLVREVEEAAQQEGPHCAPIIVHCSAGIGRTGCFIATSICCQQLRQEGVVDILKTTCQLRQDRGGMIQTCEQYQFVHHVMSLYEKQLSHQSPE
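Assay system: isolated STEP enzyme / Timing: 20 min at room temperature, dark / Doses: 20 µM, 1% DMSO / Technique: fluorescence intensity, excitation 480 nm, emission 540 nm / Reagent: fluorogenic phosphatase substrate OMFP at 25 µM final / Measure: percent inhibition scaled to no-enzyme and uninhibited-enzyme controls, plate-pattern corrected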
Scp-1 inhibitor = Scp-1 (human) phosphatase inhibition; 0.88% of 340,000 active; AID 493091; Recombinant Scp1, phosphopeptide, malachite green phosphate absorbance; Q9GZU7; inhibition, % at 20 µM;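 active = inhibition above about 50% at 20 µM, limit read from the data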
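Times: enzyme reaction 45 min at room temperature, colour 5 min, stabilisation 30 min. Material: SCP-1 catalytic fragment, aa 76-261. Medium: Acidic Tris acetate buffer with magnesium and detergent. Signal: colorimetric free-phosphate detection, absorbance 630 nm. Read-out basis: % inhibition of SCP-1 phosphate liberation. Reagent: Phosphorylated 17-residue peptide substrate.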
LMPTP block = blocks human LMPTP phosphatase. recombinant LMPTP-A, OMFP fluorogenic substrate, fluorescence intensity. AID 651560. inhibition, % at 20 µM. P24666. 0.22% of 360,000 active;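 active = compounds that cut the enzyme signal by at least half of the control window in the single-dose screen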
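Test system – LMPTP-A phosphatase enzyme · Quantity – 0.625 nM LMPTP-A final · Reagent – OMFP substrate, 400 µM final · Dosing – one test concentration per compound, 20 µM, with 3% DMSO overall · Timing – 50 min enzyme reaction at room temperature, protected from light · Detection – fluorescence intensity · Controls – substrate-only low control, DMSO enzyme-plus-substrate high control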
SUMO1 PPI mod = modulators of human SUMO1-mediated protein-protein interactions | P63165 | SUMO1 binding to a labelled peptide, TR-FRET, 1 h | inhibition, % at 20 µM | 0.33% of 360,000 active | AID 602429; in the data active = inhibition above about 37%
Target sequence (P63165 whole entry, looked up): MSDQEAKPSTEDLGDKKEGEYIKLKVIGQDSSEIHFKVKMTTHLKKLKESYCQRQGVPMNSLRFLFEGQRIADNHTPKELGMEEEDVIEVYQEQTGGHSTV
Rpn11 inh = inhibitors of human proteasome Rpn11; human 26S proteasome, Ub4-pepOG fluorescence polarization; 20S core pre-blocked with epoxomicin; inhibition, % at 20 µM; 0.59% of 360,000 active; AID 588493;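 active = inhibition at 20 µM, scaled to each plate's controls, above about 33%, limit read from the data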
DNMT1 inh = inhibitors of human DNMT1. P26358. inhibition (reported as % activation of signal), % at 10 µM. DNMT1 molecular beacon, Hinp1I cleavage, fluorescence. 0.83% of 360,000 active. AID 588458; in the data active = inhibition above about 50%
Beacon interf DR = beacon fluorescence artifact, dose response counter-screen; AID 602382; 200 tested, under 10 active; IC50, µM; molecular beacon fluorescence, spectral interference counter-screen; shares compounds with DNMT1 inh; call rule not given here
DNMT1 confirm = confirmation of human DNMT1 inhibitors | shares compounds with DNMT1 inh | DNMT1 molecular beacon HinP1I cleavage, fluorescence | inhibition, % at 10 µM | 8% of 2,300 active;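 active = average inhibition of at least 30% in the single-concentration confirmation test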
DNMT1 interf = beacon fluorescence artifact counter-screen | shares compounds with DNMT1 inh | DNMT1 molecular beacon spectral interference counterscreen, fluorescence 485/520 | activation (fluorescence interference), % at 10 µM | 1% of 2,300 active | AID 602387;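 active = activation of at least 30% at 10 µM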;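 note: DNMT1 catalytic domain with a HinP1I cleavage step and a FAM/dabcyl DNA beacon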
Rpn11 inh conf = Rpn11 inhibition confirmation, single concentration. shares compounds with Rpn11 inh. purified human 26S proteasome, Ub4-pepOG fluorescence polarization; proteasome pretreated with epoxomicin. inhibition, % at 20 µM. 29% of 1,900 active. AID 602318
MMP-2 counter = MMP-2 (human) inhibition counter-screen. shares compounds with Rpn11 inh. recombinant MMP-2, FRET peptide cleavage fluorescence. inhibition, % at 20 µM. 4% of 1,900 active. AID 602330;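 note: human MMP-2 activated beforehand with APMA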
Thrombin FP = thrombin (bovine) inhibition counter-screen | shares compounds with Rpn11 inh | bovine thrombin cleavage of Ub4-pepOG, fluorescence polarization | inhibition, % at 20 µM | 13% of 1,900 active | AID 602333;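 active = mean inhibition at least 40% at 20 µM, or signal 3 deviations below plate average, so some actives read negative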
STEP inh conf = STEP (human) phosphatase inhibition, single concentration confirmation. recombinant STEP, OMFP fluorogenic substrate, fluorescence. inhibition, % at 20 µM. shares compounds with STEP block. 32% of 520 active; call rule not given here
Numbers stand for hits. Cut-off read from the data, not from the text of the source, unless noted: active = inhibition above about 40%; inactive = the rest.

For Cc1ccc(NC(=O)c2ccc3nc(N4CCOCC4)sc3c2)c(Cl)c1 the results were STEP block 84, Scp-1 inhibitor inactive, LMPTP block inactive, SUMO1 PPI mod inactive, Rpn11 inh inactive, DNMT1 inh 53, DNMT1 confirm inactive, DNMT1 interf inactive and STEP inh conf 54.
For CCOc1ccc2nc(N3C(=O)/C(=C/c4ccc(Cl)cc4)NC3=S)sc2c1 the results were STEP block inactive, Scp-1 inhibitor 55, LMPTP block inactive, SUMO1 PPI mod 79, Rpn11 inh 47, DNMT1 inh 94, DNMT1 confirm inactive, DNMT1 interf inactive, Rpn11 inh conf inactive, MMP-2 counter inactive and Thrombin FP inactive.
For CCOc1ccc(C2C(C(=O)c3cccs3)=C(O)C(=O)N2CCN2CCOCC2)cc1 (stereo unspecified) the results were STEP block inactive, Scp-1 inhibitor inactive, LMPTP block inactive, SUMO1 PPI mod inactive, Rpn11 inh inactive and DNMT1 inh inactive.
For Cc1cc(C)n2nc(C(=O)OCC(=O)c3ccccc3Cl)nc2n1 the results were STEP block inactive, Scp-1 inhibitor inactive, LMPTP block inactive, SUMO1 PPI mod inactive, Rpn11 inh inactive and DNMT1 inh inactive.
Screening COc1ccc(NC(=O)CCn2c(=S)[nH]c3ccccc3c2=O)cc1Cl returned STEP block inactive, LMPTP block 49, SUMO1 PPI mod inactive, Rpn11 inh 129, DNMT1 inh 54, DNMT1 confirm inactive, DNMT1 interf inactive, Rpn11 inh conf 63, MMP-2 counter inactive and Thrombin FP inactive.
For O=C1CCC([N+](=O)[O-])C(c2ccc(C(F)(F)F)cc2)N1 (stereo unspecified) the results were STEP block inactive, Scp-1 inhibitor inactive, LMPTP block inactive, SUMO1 PPI mod inactive, Rpn11 inh inactive and DNMT1 inh inactive.
For O=Cc1ccc(-c2nc3ccccc3s2)o1 the results were STEP block inactive, Scp-1 inhibitor inactive, LMPTP block inactive, SUMO1 PPI mod inactive, Rpn11 inh inactive and DNMT1 inh inactive.
For O=C(O)CCN1C(=O)/C(=C/c2ccc(-c3nc4ccccc4s3)o2)SC1=S the results were STEP block 70, Scp-1 inhibitor inactive, LMPTP block inactive, SUMO1 PPI mod 91, Rpn11 inh active, DNMT1 inh 99, Beacon interf DR inactive, DNMT1 confirm 47, DNMT1 interf inactive, Rpn11 inh conf 173, MMP-2 counter inactive and Thrombin FP inactive.
For COCc1ccc(C(=O)NC2CCCc3c2cnn3-c2ccc(C)c(C)c2)o1 (stereo unspecified) the results were STEP block inactive, Scp-1 inhibitor inactive, LMPTP block inactive, SUMO1 PPI mod inactive, Rpn11 inh inactive and DNMT1 inh inactive.
For Cc1ccc(OCC(=O)c2cc(C)n(Cc3cccs3)c2C)c([N+](=O)[O-])n1 the results were STEP block inactive, Scp-1 inhibitor inactive, LMPTP block inactive, SUMO1 PPI mod inactive, Rpn11 inh inactive and DNMT1 inh inactive.
`Cc1ccnn1-c1ccc(C(=O)N2CCCN(S(=O)(=O)c3ccc(F)cc3)CC2)cc1` gave STEP block inactive, Scp-1 inhibitor inactive, LMPTP block inactive, SUMO1 PPI mod inactive, Rpn11 inh inactive and DNMT1 inh inactive.
For COc1ccc(CC(=O)Nc2ccc(-c3noc(-c4ccc(Cl)cc4)n3)cc2)cc1 the results were STEP block inactive, Scp-1 inhibitor inactive, LMPTP block inactive, SUMO1 PPI mod inactive, Rpn11 inh 98, DNMT1 inh 51, DNMT1 confirm inactive, DNMT1 interf inactive, Rpn11 inh conf inactive, MMP-2 counter inactive and Thrombin FP inactive.
Screening CN(C)C1=NCCN1CCc1ccc(F)cc1 returned STEP block inactive, Scp-1 inhibitor inactive, LMPTP block inactive, SUMO1 PPI mod inactive, Rpn11 inh inactive and DNMT1 inh inactive.
Screening CC(C(=O)NCCN1C(=O)S/C(=C\c2cccnc2)C1=O)N1C(=O)c2ccccc2C1=O (stereo unspecified) returned STEP block inactive, Scp-1 inhibitor inactive, LMPTP block inactive, SUMO1 PPI mod inactive, Rpn11 inh inactive and DNMT1 inh inactive.
Screening O=C(O)CCCCN1C(=O)/C(=C\c2ccc(OCc3ccccc3)c(OCc3ccccc3)c2)SC1=S returned STEP block inactive, Scp-1 inhibitor inactive, LMPTP block inactive, SUMO1 PPI mod inactive, Rpn11 inh 43, DNMT1 inh 81, DNMT1 confirm inactive, DNMT1 interf inactive, Rpn11 inh conf 43, MMP-2 counter inactive and Thrombin FP inactive.
Cc1ccc(-n2cccc2/C=C2/C(=N)N3C(=NC2=O)SN=C3S(C)(=O)=O)cc1Cl was read as STEP block inactive, Scp-1 inhibitor inactive, LMPTP block inactive, SUMO1 PPI mod inactive, Rpn11 inh 168, DNMT1 inh 84, Beacon interf DR inactive, DNMT1 confirm 37, DNMT1 interf inactive, Rpn11 inh conf 160, MMP-2 counter inactive and Thrombin FP 109.
`CCCCNC(=NCc1cccc(C(F)(F)F)c1)Nc1ccccc1` gave STEP block inactive, Scp-1 inhibitor inactive, LMPTP block inactive, SUMO1 PPI mod inactive, Rpn11 inh inactive and DNMT1 inh inactive.
Screening O=C(NCc1ccccc1CN1CCCC1)c1ccc(Cl)c(S(=O)(=O)N2CCCC2)c1 returned STEP block inactive, Scp-1 inhibitor inactive, LMPTP block inactive, SUMO1 PPI mod inactive, Rpn11 inh inactive and DNMT1 inh inactive.
COc1ccc(S(=O)(=O)N2CCN(C(=O)C3COc4ccccc4O3)CC2)cc1 (stereo unspecified) was read as STEP block inactive, Scp-1 inhibitor 64, LMPTP block 56, SUMO1 PPI mod inactive, Rpn11 inh 86, DNMT1 inh 95, Beacon interf DR inactive, DNMT1 confirm 54, DNMT1 interf inactive, Rpn11 inh conf 65, MMP-2 counter inactive and Thrombin FP 58.
